# From ChEMBL document CHEMBL1148398, “Design, synthesis, and biological evaluation of thio-containing compounds with serum HDL-cholesterol-elevating properties” (2004)
# Key:
# Rattus norvegicus [1] = test: Effect of compound on gain in body weight in 7th group of normal chow-fed male rats after a dose of 100 mg/kg/day; assay type: functional
# How it was run: (§1)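 Male Sprague–Dawley CD rats (60–80 g) on standard chow under a reversed 12 h light/dark cycle. Compound was suspended in 1.3% Tween 80/0.25% CMC and given as a single daily oral gavage dose for 4 days. Rats were fasted overnight and killed 24 h after the last dose. Serum ALT, AST, ALKP and LDH were read on a clinical analyzer. Weight gain was start versus end weight. Mean ± SEM, n = 6.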
# Rattus norvegicus [2] = test: Effect of compound on high-density lipoprotein cholesterol levels in 5th group of normal chow-fed male rats after a dose of 20 mg/kg/day; assay type: functional, organism-based
# Rattus norvegicus [3] = test: Percent change in high-density lipoprotein cholesterol following oral administration of compound in normal chow-fed rats at 100 mg/kg/day for 4 days; assay type: functional
# How it was run: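 Chow-fed male Sprague–Dawley CD rats, 60–80 g, gavaged 100 mg/kg/day for 4 days in 1.3% Tween 80/0.25% CMC. Fasted overnight, bled 24 h after the last dose. Total cholesterol and glycerol-blanked triglycerides read enzymatically; lipoproteins by FPLC with cholesterol per fraction. % change versus control; six per group, p < 0.05.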
# Rattus norvegicus [4] = test: Effect of compound on relative liver weight in 4th group of normal chow-fed male rats after a dose of 10 mg/kg/day; assay type: functional
# How it was run: (§2)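 Chow-fed male Sprague–Dawley CD rats, 60–80 g, dosed by oral gavage once daily for 4 days in 1.3% Tween 80/0.25% CMC. Fasted overnight and sacrificed 24 h after the last dose. Liver weight expressed as % of body weight at termination. Six per group, mean ± SEM.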
# Rattus norvegicus [5] = test: Effect of compound on aspartate aminotransferase (AST) levels in 6th group of normal chow-fed male rats after a dose of 50 mg/kg/day; assay type: functional, organism-based; how it was run: as §1
# Rattus norvegicus [6] = test: Effect of compound on high-density lipoprotein cholesterol levels in 4th group of normal chow-fed male rats after a dose of 10 mg/kg/day; assay type: functional, organism-based
# Cricetinae gen. sp. [7] = test: Effect of compound on liver weight in 1st group of cholesterol-fed male hamsters at 3 mg/kg/day after 14 days of treatment; assay type: functional
# How it was run: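 Male Syrian Golden hamsters, 90–100 g, fed chow plus 0.25% cholesterol for 2 weeks before and throughout dosing. Compound suspended in 2% Tween 80 in saline, given by oral gavage for 14 days; vehicle controls. Fasted 4 h, last dose 2 h before sacrifice, then weighed and blood and liver collected. Liver enzymes read on a clinical analyzer. Six per group, mean ± SEM.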
# Cricetinae gen. sp. [8] = test: Effect of compound on triglycerides level in 1st group of cholesterol-fed male hamsters at 3 mg/kg/day after 14 days of treatment; settings: Mesocricetus auratus
# Rattus norvegicus [9] = test: Effect of compound on total plasma cholesterol levels in 1st group of normal chow-fed male rats after a dose of 1 mg/kg/day; assay type: functional, organism-based
# How it was run: (§3)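 Male Sprague–Dawley CD rats, 60–80 g, on standard chow with reverse 12 h light/dark cycle. One oral gavage dose daily for 4 days, suspended in 1.3% Tween 80 and 0.25% CMC. Fasted overnight; sacrificed 24 h after the last dose. Serum TC on clinical analyzer, lipoproteins by FPLC with cholesterol per fraction, T4 on analyzer. Mean ± SEM, six rats per group.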
# Rattus norvegicus [10] = test: Effect of compound on serum high-density lipoprotein cholesterol concentration in chow-fed male rats at a dose of 10 mg/kg/day; assay type: functional, organism-based
# How it was run: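 Separate dose-response study in male Sprague–Dawley CD rats, 60–80 g, on chow. Oral gavage once daily for 4 days in 1.3% Tween 80 / 0.25% CMC; fasted overnight, bled 24 h after last dose. Apo-A1 by ELISA with rabbit anti-rat primary, alkaline phosphatase-conjugated anti-rabbit IgG and p-nitrophenyl phosphate substrate. HDL-C by FPLC fractionation. Mean ± SEM, six per group.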
# Cricetinae gen. sp. [11] = test: Effect of compound on triglycerides level in 2nd group of cholesterol-fed male hamsters at 10 mg/kg/day after 14 days of treatment; settings: Mesocricetus auratus
# Rattus norvegicus [12] = test: Effect of compound on triglyceride levels in 5th group of normal chow-fed male rats after a dose of 20 mg/kg/day; assay type: functional, organism-based
# How it was run: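 Male Sprague–Dawley CD rats (60–80 g) on Purina 5001 chow with a reverse 12 h light/dark cycle. Dosed once daily by oral gavage for 4 days, suspended in 1.3% Tween 80 / 0.25% CMC. Fasted overnight and bled 24 h after the last dose. Serum TC and glycerol-blanked TG measured enzymatically; VLDL-C by FPLC fractionation with cholesterol assay. n=6, mean ± SEM.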
# Cricetinae gen. sp. [13] = test: Effect of compound on aspartate aminotransferase (AST) levels in 3rd group of cholesterol-fed male hamsters at 30 mg/kg/day after 14 days of treatment; settings: Mesocricetus auratus
# Cricetinae gen. sp. [14] = test: Effect of compound on high-density lipoprotein cholesterol levels in 4th group of cholesterol-fed male hamsters at 100 mg/kg/day after 14 days of treatment; settings: Mesocricetus auratus
# Rattus norvegicus [15] = test: Effect of compound on relative liver weight in 1st group of normal chow-fed male rats after a dose of 1 mg/kg/day; assay type: functional; how it was run: as §2
# Mesocricetus auratus = test: Effect of compound on liver weight in 4th group of cholesterol-fed male hamsters at 100 mg/kg/day after 14 days of treatment
# Cricetinae gen. sp. [16] = test: Effect of compound on total plasma cholesterol levels in 4th group of cholesterol-fed male hamsters at 100 mg/kg/day after 14 days of treatment; settings: Mesocricetus auratus
# Rattus norvegicus [17] = test: Effect of compound on alanine aminotransferase (ALT) levels in 5th group of normal chow-fed male rats after a dose of 20 mg/kg/day; assay type: functional, organism-based; how it was run: as §1
# Cricetinae gen. sp. [18] = test: Effect of compound on total plasma cholesterol levels in 1st group of cholesterol-fed male hamsters at 3 mg/kg/day after 14 days of treatment; settings: Mesocricetus auratus
# Rattus norvegicus [19] = test: Effect of compound on liver weight in 5th group of normal chow-fed male rats after a dose of 20 mg/kg/day; assay type: functional
# How it was run: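 Male Sprague–Dawley CD rats, 60–80 g, on chow with a reverse 12 h light/dark cycle. Given one oral gavage dose daily for 4 days, suspended in 1.3% Tween 80/0.25% CMC. Fasted overnight and sacrificed 24 h after the last dose for blood and liver. Serum liver enzymes read on a clinical analyzer. Six per group, mean ± SEM.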
# Rattus norvegicus [20] = test: Effect of compound on thyroxine levels in 1st group of normal chow-fed male rats after a dose of 1 mg/kg/day; assay type: functional, organism-based; how it was run: as §3
# Rattus norvegicus [21] = test: Effect of compound on alkaline phosphatase (ALKP) levels in 5th group of normal chow-fed male rats after a dose of 20 mg/kg/day; assay type: functional, organism-based; how it was run: as §1
# Rattus norvegicus [22] = test: Effect of compound on gain in body weight in 2nd group of normal chow-fed male rats after a dose of 2 mg/kg/day; assay type: functional; how it was run: as §1
# Rattus norvegicus [23] = test: Effect of compound on lactic dehydrogenase (LDH) levels in 3rd group of normal chow-fed male rats after a dose of 5 mg/kg/day; assay type: functional, organism-based; how it was run: as §1
# Rattus norvegicus [24] = test: Effect of compound on high-density lipoprotein cholesterol levels in 2nd group of normal chow-fed male rats after a dose of 2 mg/kg/day; assay type: functional, organism-based
smiles,measurement,setting,value
CCN1CC(=O)N(c2cc(Cl)ccc2C)C1=S,Body weight,Rattus norvegicus [1],22.5 g
same,Serum level,Rattus norvegicus [2],58 mg/dL
same,Change,Rattus norvegicus [3],89.1%
same,Relative liver weight,Rattus norvegicus [4],4.3%
same,Level,Rattus norvegicus [5],232 U l-1
same,Serum level,Rattus norvegicus [6],61 mg/dL
same,Liver weight,Cricetinae gen. sp. [7],9.58 g
same,Serum level,Cricetinae gen. sp. [8],431 mg/dL
same,Serum level,Rattus norvegicus [9],55 mg/dL
same,Serum level,Rattus norvegicus [10],73.1 mg/dL
same,Serum level,Cricetinae gen. sp. [11],455 mg/dL
same,Serum level,Rattus norvegicus [12],19 mg/dL
same,Level,Cricetinae gen. sp. [13],204 U l-1
same,Serum level,Cricetinae gen. sp. [14],191 mg/dL
same,Relative liver weight,Rattus norvegicus [15],4.3%
same,Liver weight,Mesocricetus auratus,8.95 g
same,Serum level,Cricetinae gen. sp. [16],373 mg/dL
same,Level,Rattus norvegicus [17],78 U l-1
same,Serum level,Cricetinae gen. sp. [18],429 mg/dL
same,Liver weight,Rattus norvegicus [19],8.2 g
same,Serum level,Rattus norvegicus [20],3.65 µg/dL
same,Level,Rattus norvegicus [21],385 U l-1
same,Body weight,Rattus norvegicus [22],28.5 g
same,Level,Rattus norvegicus [23],743 U l-1
same,Serum level,Rattus norvegicus [24],41 mg/dL
